{"source": "paper PMC3972499", "about": "(Scientific Reports, 2014)", "key": {"[1]": {"tested_on": "m1.7-1 chimera (hNav1.7 with DII/S3–S4 of hNav1.5)", "assay": "Whole-cell patch clamp, HEK293 cells, chimera M1.7-1", "format": "cell-based, human", "conditions": "read-out: estimated IC50, room temperature, data points mean ± S.E., 3–5 cells"}, "[2]": {"tested_on": "m1.7-4 chimera (hNav1.7 with DII + DIII + DIV S3–S4 of hNav1.5)", "assay": "Whole-cell patch clamp, HEK293 cells, chimera M1.7-4", "format": "cell-based, human", "conditions": "read-out: estimated IC50, room temperature, data points mean ± S.E., 3–5 cells"}, "[3]": {"tested_on": "hNav1.5 chimeras with S3–S4 fragments replaced by those from hNav1.7", "assay": "Loss-of-function assay, whole-cell patch clamp, hNav1.5 chimeras", "format": "cell-based, human", "conditions": "1 μM, HEK293"}, "[4]": {"tested_on": "hNav1.7 chimeras with S3–S4 fragments replaced by those from hNav1.5", "assay": "Gain-of-function assay, whole-cell patch clamp, hNav1.7 chimeras", "format": "cell-based, human", "conditions": "1 μM, HEK293"}, "[5]": {"tested_on": "m1.5-2 chimera (hNav1.5 with DIII/S3–S4 of hNav1.7)", "assay": "Whole-cell patch clamp, HEK293 cells, chimera M1.5-2", "format": "cell-based, human", "conditions": "read-out: estimated IC50, room temperature, data points mean ± S.E., 3–5 cells"}, "[6]": {"tested_on": "TTX-R currents expressed on DRG cells", "assay": "Whole-cell patch clamp, TTX-R currents on DRG cells", "format": "cell-based", "conditions": "10 μM SSCM-1, containing 200 μM TTX"}, "[7]": {"tested_on": "M1.5-5 chimera (hNav1.5 with DII/S3–S4 of rNav1.4)", "assay": "Loss-of-function assay, whole-cell patch clamp, chimera M1.5-5", "format": "cell-based", "conditions": "50 μM SSCM-1"}, "WT-rNav1.4": {"tested_on": "WT-rNav1.4", "assay": "Whole-cell patch clamp, WT-rNav1.4", "format": "cell-based", "conditions": "50 μM SSCM-1", "outline": "(§1)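 Whole-cell recording at room temperature. Peptide stock was 1 mM in double-distilled water, stored in aliquots at −20°C, then diluted to the stated test concentration.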"}, "WT-rNav1.3": {"tested_on": "WT-rNav1.3", "assay": "Whole-cell patch clamp, WT-rNav1.3", "format": "cell-based", "conditions": "50 μM SSCM-1", "outline": "as §1"}, "wild type hNav1.5": {"target": "wild type hNav1.5 (Homo sapiens, UniProt Q14524)", "sequence (Q14524 whole entry)": "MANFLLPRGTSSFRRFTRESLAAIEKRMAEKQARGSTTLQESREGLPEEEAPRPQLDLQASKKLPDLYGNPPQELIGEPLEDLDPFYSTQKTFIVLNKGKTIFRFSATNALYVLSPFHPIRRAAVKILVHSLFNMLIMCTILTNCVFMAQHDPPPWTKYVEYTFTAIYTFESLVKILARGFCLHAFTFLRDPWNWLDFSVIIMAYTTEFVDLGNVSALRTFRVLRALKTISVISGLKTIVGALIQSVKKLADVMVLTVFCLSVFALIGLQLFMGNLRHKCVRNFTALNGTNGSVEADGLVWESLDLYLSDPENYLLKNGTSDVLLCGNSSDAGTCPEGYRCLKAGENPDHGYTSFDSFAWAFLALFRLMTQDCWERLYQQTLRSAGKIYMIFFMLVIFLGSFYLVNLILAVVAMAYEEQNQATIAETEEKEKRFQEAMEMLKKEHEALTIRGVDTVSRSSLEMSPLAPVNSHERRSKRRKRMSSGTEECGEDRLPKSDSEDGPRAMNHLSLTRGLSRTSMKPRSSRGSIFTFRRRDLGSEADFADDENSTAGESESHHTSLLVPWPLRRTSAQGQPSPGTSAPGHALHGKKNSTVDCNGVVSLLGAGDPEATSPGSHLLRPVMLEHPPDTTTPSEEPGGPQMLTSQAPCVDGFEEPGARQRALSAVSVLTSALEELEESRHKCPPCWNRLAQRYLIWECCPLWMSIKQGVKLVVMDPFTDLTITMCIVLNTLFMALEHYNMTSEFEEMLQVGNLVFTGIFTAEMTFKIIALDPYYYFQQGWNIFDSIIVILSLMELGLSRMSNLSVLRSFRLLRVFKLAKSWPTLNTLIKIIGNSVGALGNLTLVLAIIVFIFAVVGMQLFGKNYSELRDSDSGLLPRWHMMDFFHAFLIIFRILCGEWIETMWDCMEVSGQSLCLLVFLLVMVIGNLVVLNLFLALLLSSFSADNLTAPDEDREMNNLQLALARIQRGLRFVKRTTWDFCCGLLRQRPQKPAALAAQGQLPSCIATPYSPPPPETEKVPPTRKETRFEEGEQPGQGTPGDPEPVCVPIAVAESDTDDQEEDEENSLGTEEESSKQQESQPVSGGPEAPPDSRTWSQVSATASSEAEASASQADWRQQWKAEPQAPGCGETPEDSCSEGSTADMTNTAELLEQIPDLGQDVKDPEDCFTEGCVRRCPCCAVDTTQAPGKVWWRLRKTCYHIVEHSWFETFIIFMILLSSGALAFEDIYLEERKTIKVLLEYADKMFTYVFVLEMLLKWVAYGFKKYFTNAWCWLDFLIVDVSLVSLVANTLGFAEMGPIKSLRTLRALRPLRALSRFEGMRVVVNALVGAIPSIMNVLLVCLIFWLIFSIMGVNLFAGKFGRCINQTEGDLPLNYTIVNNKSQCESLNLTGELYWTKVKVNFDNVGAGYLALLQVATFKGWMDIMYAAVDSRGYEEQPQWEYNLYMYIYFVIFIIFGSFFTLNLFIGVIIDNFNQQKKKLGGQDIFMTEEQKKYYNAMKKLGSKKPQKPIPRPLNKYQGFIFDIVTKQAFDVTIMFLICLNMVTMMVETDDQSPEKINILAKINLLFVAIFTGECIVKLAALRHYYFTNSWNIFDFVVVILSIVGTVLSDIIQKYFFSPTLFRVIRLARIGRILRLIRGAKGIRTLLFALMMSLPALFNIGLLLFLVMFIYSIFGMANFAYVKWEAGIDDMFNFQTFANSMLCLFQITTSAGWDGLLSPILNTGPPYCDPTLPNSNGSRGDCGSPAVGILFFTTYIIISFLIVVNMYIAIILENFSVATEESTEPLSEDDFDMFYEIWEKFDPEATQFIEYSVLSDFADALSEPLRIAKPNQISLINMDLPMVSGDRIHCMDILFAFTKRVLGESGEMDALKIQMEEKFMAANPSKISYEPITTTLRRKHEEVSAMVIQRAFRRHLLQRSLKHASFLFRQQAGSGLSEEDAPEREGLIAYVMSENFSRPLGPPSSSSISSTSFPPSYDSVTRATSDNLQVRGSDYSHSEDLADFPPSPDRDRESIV", "assay": "Whole-cell patch clamp, HEK293 cells, wild type hNav1.5", "format": "cell-based", "outline": "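HEK293 cells expressing hNav1.5, grown in DMEM with 10% FBS (5% CO2, 37°C). Pipette solution: 140 mM CsF, 10 mM NaCl, 1 mM EGTA, 10 mM HEPES, pH 7.3. Bath solution: 140 mM NaCl, 3 mM KCl, 1 mM MgCl2, 1 mM CaCl2, 10 mM HEPES, pH 7.3. Run at room temperature. Peptide stock 1 mM in ddH2O. Concentration–response curves used points as mean ± S.E. from 3–5 cells.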"}, "[8]": {"tested_on": "M1.4-1 chimera (rNav1.4 with DII/S3–S4 of hNav1.5)", "assay": "Gain-of-function assay, whole-cell patch clamp, chimera M1.4-1", "format": "cell-based"}}, "note": "“Also recorded” adds a separate entry of the source. Positions of bridges follow the written chain, without caps; N, C: chain ends. Residues, ends and D or L forms follow the SMILES beside them."}
{"smiles": "CC(C)[C@H](NC(=O)[C@H](C)NC(=O)[C@@H]1CSSC[C@@H]2NC(=O)[C@@H]3CCCN3C(=O)[C@@H]3CCCN3C(=O)[C@H](CCCCN)NC(=O)CNC(=O)[C@H](CCCNC(=N)N)NC(=O)CNC(=O)[C@@H]3CSSC[C@H](NC(=O)[C@H](C)NC(=O)[C@H](Cc4ccc(O)cc4)NC(=O)CNC(=O)[C@H](CCCCN)NC(=O)[C@H](CSSC[C@H](NC(=O)[C@H](CCC(=O)O)NC(=O)CNC(=O)[C@@H](N)CC(=O)O)C(=O)NCC(=O)NCC(=O)N[C@@H](Cc4ccccc4)C(=O)N[C@@H](Cc4c[nH]c5ccccc45)C(=O)N[C@@H](Cc4c[nH]c5ccccc45)C(=O)N[C@@H](CCCCN)C(=O)N3)NC2=O)C(=O)N[C@@H](CO)C(=O)N[C@@H](CCCCN)C(=O)N[C@@H]([C@@H](C)O)C(=O)N[C@@H](Cc2c[nH]c3ccccc23)C(=O)NCC(=O)N[C@@H](Cc2c[nH]c3ccccc23)C(=O)N1)C(=O)N[C@@H](CCC(=O)O)C(=O)N[C@@H](C)C(=O)N1CCC[C@H]1C(=O)O", "note": "[JZTX-III, jingzhaotoxin-III] (H-DGECGGFWWKCGRGKPPCCKGYACSKTWGWCAVEAP-OH; disulfide 4-19, 11-24, 18-31; N-terminus and C-terminus assumed)", "values": [{"measurement": "IC50", "setting": "[1]", "value": 736, "unit": "nM"}, {"measurement": "IC50", "setting": "[2]", "value": 476, "unit": "nM"}, {"measurement": "Sensitivity to JZTX-III inhibition of hNav1.5 chimeras", "setting": "[3]", "value": "lost its sensitivity to JZTX-III inhibition"}, {"measurement": "Sensitivity to JZTX-III of hNav1.7 chimeras", "setting": "[4]", "value": "gained partial sensitivity to JZTX-III"}, {"measurement": "IC50", "setting": "[5]", "value": 1050, "unit": "nM"}]}
{"smiles": "CC[C@H](C)[C@H](NC(=O)CNC(=O)[C@@H](NC(=O)[C@H](CCCNC(=N)N)NC(=O)[C@@H](NC(=O)[C@H](CO)NC(=O)[C@H](CC(N)=O)NC(=O)[C@H](CCCCN)NC(=O)[C@H](Cc1ccc(O)cc1)NC(=O)[C@H](CCCCN)NC(=O)[C@@H](N)CCSC)[C@@H](C)O)C(C)C)C(=O)N[C@@H](CC(=O)O)C(=O)N[C@H](C(=O)NCC(=O)N[C@@H](CO)C(=O)N[C@H](C(=O)N[C@@H](CCC(=O)O)C(=O)N[C@@H](CC(C)C)C(=O)N[C@@H](CCC(=O)O)C(=O)N[C@@H](CC(C)C)C(=O)N[C@@H](CCC(N)=O)C(=O)N[C@@H](CCSC)C(=O)N[C@@H](CC(N)=O)C(=O)N[C@@H](CCCNC(=N)N)C(=O)N[C@@H](CCCNC(=N)N)C(=O)N[C@@H](Cc1ccc(O)cc1)C(=O)O)[C@@H](C)CC)[C@@H](C)O", "note": "[SSCM-1, Screened-Sodium-Channel-Interacting peptide-1] (H-MKYKNSTRVGIDTGSIELELQMNRRY-OH)", "values": [{"measurement": "inhibition of TTX-R currents, in words", "setting": "[6]", "value": "subtle inhibitory activity; also recorded: could not inhibit TTX-R currents"}, {"measurement": "inhibition of chimera M1.5-5 currents", "setting": "[7]", "value": "about 15%"}, {"measurement": "inhibitory effect on rNav1.4 currents, in words", "setting": "WT-rNav1.4", "value": "subtle inhibitory activity; also recorded: almost no detectable inhibitory effect"}, {"measurement": "inhibitory effect on rNav1.3 currents, in words", "setting": "WT-rNav1.3", "value": "subtle inhibitory activity; also recorded: almost no detectable inhibitory effect"}, {"measurement": "IC50", "setting": "wild type hNav1.5", "value": "~2880", "unit": "nM"}, {"measurement": "inhibition at 10 µM", "setting": "wild type hNav1.5; HEK293, read-out: inhibition of wild type hNav1.5 currents", "value": "> 90", "unit": "%"}, {"measurement": "inhibition of chimera M1.4-1 currents", "setting": "[8]; 50 μM SSCM-1", "value": 15, "unit": "%"}, {"measurement": "inhibitory effect on chimeric rNav1.4 (M1.4-1) currents, in words", "setting": "[8]; gain-of-function", "value": "a detectable inhibitory effect"}]}
